Assay [1] deals with Plasmodium falciparum. The experiment in a line: Antimalarial activity against chloroquine-sensitive Plasmodium falciparum D6. The assay is classed as functional, organism-based.
Assay [2] has as its system Plasmodium falciparum. Kind of assay: Antimalarial activity against chloroquine-resistant Plasmodium falciparum W2. The assay is classed as functional, organism-based.
Assay [3] can be described thus: Evaluated for the neurotoxicity against NB2a Neuroblastoma cells. The assay is classed as functional, cell-based, Mus musculus. The gist of the method: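 Neurite outgrowth assay in NB2a neuroblastoma cells grown in high-glucose DMEM with 5% horse serum and 5% fetal calf serum, 37 °C, 5% CO2. Cells plated at 15 000 cells/mL. After 24 h, switched to serum-free medium with 0.5 mM dibutyryl cAMP plus drug at 10 and 0.1 µM for a further 24 h. Cells fixed in formaldehyde and stained with Coomassie. Average neurite length per cell measured by image analysis over 10 fields of about 20 cells; IC50 reported.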

Assay [4] concerns Mus musculus. Kind of assay: Evaluated for the percentage of subcutaneously to Plasmodium berghei infected mice on days 3, 4, and 5 post infection. The class given is functional. The gist of the method: (§1)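 Modified Thompson test. Five-week-old CD-1 mice infected ip on day 0 with drug-sensitive P. berghei KBG 173 trophozoites from a donor mouse at 60% parasitemia. Groups of five or seven mice dosed sc b.i.d. on days 3, 4 and 5 at 64 mg/kg/day. Parasitemia read on Giemsa-stained blood films on day 6, then weekly to day 60. Survival followed; mice alive and blood-film negative at day 60 counted as cured.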

Assay [5] deals with Mus musculus. The experiment in a line: Evaluated for the survival of the mice when 128 mg/kg/day was administered orally to Plasmodium berghei infected mice on days 3, 4, and 5 post infection.1/8, 2/16, 1/32, 3/C(C=survival beyond 60 days). The assay is classed as functional, organism-based. The gist of the method: (§2)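 Modified Thompson test. Five-week-old CD-1 mice infected ip on day 0 with drug-sensitive P. berghei KBG 173 trophozoites from a donor mouse at 60% parasitemia. Groups of five or seven mice dosed po b.i.d. on days 3, 4 and 5 at 128 mg/kg/day. Giemsa blood films taken on day 6, then weekly to day 60. Day of death recorded; mice alive and blood-film negative at day 60 counted as cured.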

The test system of assay [6] is Mus musculus. The experiment in a line: Evaluated for the survival of the mice when 64 mg/kg/day was administered subcutaneously to Plasmodium berghei infected mice on days 3, 4, and 5 post infection;1/8, 2/9, 1/10, 1/13. The assay is classed as functional, organism-based. The gist of the method:
as §1

Assay [7] has as its system Mus musculus. The experiment in a line: Evaluated for the survival of the mice when 128 mg/kg/day was administered orally to Plasmodium berghei infected mice on days 3, 4, and 5 post infection; 1/15; 1/17; 1/18; 2/C(C=Survival beyond 60 days). The assay is classed as functional, organism-based. The gist of the method:
as §2

Assay [8] has as its system Mus musculus. Kind of assay: Evaluated for the survival of the mice when 64 mg/kg/day was administered subcutaneously to Plasmodium berghei infected mice on days 3, 4, and 5 post infection;1/9, 2/10, 1/18, 1/19. The class given is functional, organism-based. The gist of the method:
as §1

In assay [9] the test system is Mus musculus. Kind of assay: Evaluated for the survival of the mice when 128 mg/kg/day was administered orally to Plasmodium berghei infected mice on days 3, 4, and 5 post infection;1/9 1/26 3/C(C=survival beyond 60 days). The class given is functional, organism-based. The gist of the method: as §2
In assay [10] the test system is Mus musculus. The experiment in a line: Evaluated for the survival of the mice when 64 mg/kg/day was administered subcutaneously to Plasmodium berghei infected mice on days 3, 4, and 5 post infection;1/8, 1/9, 1/10, 1/12, 1/15. The class given is functional, organism-based. The gist of the method:
as §1

The test system of assay [11] is Mus musculus. The experiment in a line: Evaluated for the survival of the mice when 128 mg/kg/day was administered orally to Plasmodium berghei infected mice on days 3, 4, and 5 post infection; 5/C(C=survival beyond 60 days). The assay is classed as functional, organism-based. The gist of the method:
as §2

The subject of assay [12] is Mus musculus. The experiment in a line: Evaluated for the survival of the mice when 64 mg/kg/day was administered subcutaneously to Plasmodium berghei infected mice on days 3, 4, and 5 post infection; 7/C(C=survival beyond 60 days). The class given is functional, organism-based. The gist of the method:
as §1

As a reminder, the IC50 is the point on the concentration scale where inhibition reaches its midpoint. Low values mean greater potency in that assay, high ones weaker potency in that assay. For the compound `C[C@@H]1CCCCC12OOC1(CCCC[C@@H]1C)OO2` (stereo partly specified) [WR-148999], the 50% inhibitory concentration (IC50) with Plasmodium falciparum [1] turned out to be 55 nM; with Plasmodium falciparum [2], 32 nM; in assay [3], 8.4 nM. For the same compound, the Parasitemia in the assay on Mus musculus [4] worked out at 11%.

On to `CC1(C)CCC2(CC1)OOC1(CCC(C)(C)CC1)OO2`, for which the IC50 in the assay with Plasmodium falciparum [1] was over 1000 nM; in the assay with Plasmodium falciparum [2] it was over 1000 nM; in [3], 2 nM.

`CC1CCCC2(C1)OOC1(CCCC(C)C1)OO2` (stereo unspecified): the IC50 worked out at 76 nM in the assay on Plasmodium falciparum [1], 51 nM in the assay with Plasmodium falciparum [2] and 16 nM in [3].

Turning to `CC1CCC(C(C)C)C2(C1)OOC1(CC(C)CCC1C(C)C)OO2` (stereo unspecified), the IC50 with Plasmodium falciparum [1] was 47 nM; in the assay with Plasmodium falciparum [2], 37 nM; in [3], 37 nM. The “No. of mice dead/day died” value in the assay on Mus musculus [5] and with Mus musculus [6] was “survival beyond 60 days” throughout. The compound further came in with a Parasitemia in the assay with Mus musculus [4] of 7%.

As for `C[C@@H]1CC[C@H]2[C@@H](C)C(=O)O[C@@H]3O[C@@]4(C)CC[C@@H]1[C@]32OO4` [ARTEMISININ], the IC50 in the assay with Plasmodium falciparum [1] was 8.4 nM; with Plasmodium falciparum [2] it was 7.3 nM.

With `CC1CC(C)CC2(C1)OOC1(CC(C)CC(C)C1)OO2` (stereo unspecified), the IC50 in the assay on Plasmodium falciparum [1] amounted to 30 nM; in the assay on Plasmodium falciparum [2], 15 nM; in assay [3], 6.7 nM. Also, the Parasitemia in the assay with Mus musculus [4] amounted to 82%.

With `CC1CCC2(OOC3(CCC(C)CC3C)OO2)C(C)C1` (stereo unspecified), the IC50 is 110 nM with Plasmodium falciparum [1], 49 nM in the assay on Plasmodium falciparum [2] and over 1 nM in [3].

Take `CC(C)C1CCC(C)C2(C1)OOC1(CC(C(C)C)CCC1C)OO2` (stereo unspecified): the IC50 is 140 nM with Plasmodium falciparum [1], 94 nM in the assay on Plasmodium falciparum [2] and 40 nM in assay [3].

Consider `CC(C)(C)C1CCC2(CC1)OOC1(CCC(C(C)(C)C)CC1)OO2` (stereo unspecified), for which the IC50 with Plasmodium falciparum [1] was 200 nM; in the assay with Plasmodium falciparum [2], 100 nM; in [3] it was 2.8 nM.

With `CC1CC(C)(C)CCC12OOC1(CCC(C)(C)CC1C)OO2` (stereo unspecified), the IC50 is over 1000 nM with Plasmodium falciparum [1], over 1000 nM with Plasmodium falciparum [2] and 1.4 nM in [3].

As to `CO[C@H]1O[C@@H]2O[C@@]3(C)CC[C@H]4[C@H](C)CC[C@@H]([C@H]1C)[C@@]24OO3` [ARTEMETHER], half-maximal inhibition in assay [3] (IC50) was put at 351 nM.

As for `CC1CCC2(CC1C)OOC1(CCC(C)C(C)C1)OO2` (stereo unspecified), the “No. of mice dead/day died” value with Mus musculus [7] and in the assay on Mus musculus [8] was “Survival beyond 60 days” each time. Besides, the IC50 with Plasmodium falciparum [1] worked out at 12 nM; with Plasmodium falciparum [2] it was 10 nM; in [3] it was 4.4 nM. In addition, the Parasitemia with Mus musculus [4] was 14%.

`CC1CCCC2(OOC3(CCCC(C)C3C)OO2)C1C` (stereo unspecified): the IC50 in the assay on Plasmodium falciparum [1] came to 50 nM; in the assay with Plasmodium falciparum [2], 43 nM. For the same compound, the Parasitemia with Mus musculus [4] is 3%.

Regarding `CCC[C@@H]1CCCCC12OOC1(CCCC[C@@H]1CCC)OO2` (stereo partly specified), the IC50 in the assay with Plasmodium falciparum [1] came out at 84 nM; with Plasmodium falciparum [2], 39 nM.

On to `CC1CCC(C)C2(C1)OOC1(CC(C)CCC1C)OO2` (stereo unspecified), for which the IC50 was 15 nM in the assay with Plasmodium falciparum [1], 19 nM in the assay with Plasmodium falciparum [2] and 17 nM in assay [3]. In addition, the “No. of mice dead/day died” value in the assay with Mus musculus [9] and with Mus musculus [10] was “survival beyond 60 days” each time. The compound also registered a Parasitemia in the assay on Mus musculus [4] of 13%.

For the compound `CC1(C)CC(C)(C)CC2(C1)OOC1(CC(C)(C)CC(C)(C)C1)OO2`, the IC50 is over 1000 nM in the assay on Plasmodium falciparum [1], over 1000 nM in the assay with Plasmodium falciparum [2] and 3.6 nM in [3].

Regarding `CC[C@@H]1CCCCC12OOC1(CCCC[C@@H]1CC)OO2` (stereo partly specified), the IC50 in the assay on Plasmodium falciparum [1] amounted to 23 nM; in the assay on Plasmodium falciparum [2], 19 nM; in assay [3], 9.3 nM. The Parasitemia with Mus musculus [4] is listed as 28%.

As for `CCO[C@H]1O[C@@H]2O[C@@]3(C)CC[C@H]4[C@H](C)CC[C@@H]([C@H]1C)[C@@]24OO3` [ARTEMOTIL], the IC50 amounted to 2.7 nM with Plasmodium falciparum [1] and 1.4 nM in the assay with Plasmodium falciparum [2]. The “No. of mice dead/day died” value in the assay with Mus musculus [11] and in the assay on Mus musculus [12] was “survival beyond 60 days” each time. This compound also had a Parasitemia in the assay on Mus musculus [4] of 0%.

For the compound `CC(C)(C)[C@H]1CCCCC12OOC1(CCCC[C@H]1C(C)(C)C)OO2` (stereo partly specified), the IC50 with Plasmodium falciparum [1] was over 300 nM; with Plasmodium falciparum [2] it was 160 nM; in assay [3], 3.4 nM.

In the case of `CC1CCC2(CC1)OOC1(CCC(C)CC1)OO2` (stereo unspecified), the results for the IC50 (with Plasmodium falciparum [1]; in the assay with Plasmodium falciparum [2]; in assay [3]) were 23 nM, 21 nM and 1.1 nM, respectively. For the same compound, the Parasitemia in the assay on Mus musculus [4] is on record as 22%.

The values are drawn from ChEMBL document CHEMBL1133466, “Synthesis and antimalarial activity of sixteen dispiro-1,2,4, 5-tetraoxanes: alkyl-substituted 7,8,15,16-tetraoxadispiro[5.2.5. 2]hexadecanes” (J Med Chem, 2000).
